This is one part of a sample in which hits are shown more often than they occur.
TLR4-MyD88 BLA: blocks binding of human TLR4 to MyD88 | HeLa CL3-4 TLR4/MyD88 BLA complementation, FRET ratio | inhibition, % at 8.4 µM | hit rate 0.18% among 200,000; in the data active = inhibition above about 25%
NOD2 RIPK2 PPI: NOD2-RIPK2 protein interaction inhibition. O43353. CHO BLA complementation NOD2-RIPK2, CCF4 ratio. inhibition, % at 4.98 µM. AID 624267. hit rate 0.38% among 360,000; in the data active = inhibition above about 21%
TLR9-MyD88 block: inhibitors of human TLR9-MyD88 binding | Q9NR96+Q99836 | hit rate 0.21% among 340,000 | inhibition, % at 4.98 µM | CHO BLA complementation TLR9-MyD88, CCF4 FRET ratio;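 active = inhibition above the mean over all tested compounds plus 3 SD, cut at about 21% in these data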
XBP1 UPR activ: adaptive UPR (XBP1) activation; CHO-XBP1 luciferase reporter, IRE1-XBP1 UPR activation, luminescence; percent of tunicamycin response, DMSO as zero; activation, % at 20 µM; hit rate 0.33% among 330,000; AID 463104;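 active = versus positive control, 20 µM dose yields 30% or more activation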
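Test system: CHO-XBP1 luciferase reporter cells | Buffer or medium: Serum-containing F12 medium, 10% FBS | Schedule: 6 h compound exposure at 37 °C, 5% CO2 | Detection: Steady-Glo luciferase glow luminescence, 10 min after reagent addition | Read-out basis: Activation, % of tunicamycin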
CHOP inhibitor: CHOP inhibition in unfolded protein response; hit rate 3.8% among 220,000; CHO-K1 CHOP-promoter luciferase, tunicamycin-induced, 15-18 h; inhibition, % at 10 µM; AID 2732;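 active = compounds that reduced the stress-induced luciferase reporter signal by more than about 70% of percent inhibition, limit read from the data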
UPR CHOP act: activators of apoptotic arm of unfolded protein response (CHOP). CHO-CHOP luciferase reporter, UPR activation, luminescence; percent of tunicamycin response over DMSO baseline. activation, % at 10 µM. hit rate 0.34% among 330,000;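 active = at 10 µM dose, activation of 40% or more, normalized to positive control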
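measured by = luciferase luminescence | assay system = CHO-CHOP cells, stable luciferase reporter of PERK-eIF2a-CHOP signalling | amount = 500 reporter cells seeded per well | timing = 6 h compound exposure at 37 °C after overnight seeding | controls = positive tunicamycin 10 µg/mL, negative DMSO alone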
UPR CHOP confirm: confirmation of apoptotic unfolded protein response (CHOP) activators; shares compounds with UPR CHOP act; CHO-CHOP cells, CHOP-luciferase reporter luminescence; percent of tunicamycin response, DMSO as zero; activation, % at 10 µM; hit rate 64% among 1,000; AID 463112; in the data active = activation above about 33%
XBP1 UPR conf: adaptive UPR (XBP1) activation, confirmed. shares compounds with XBP1 UPR activ. CHO-XBP1 IRE1-XBP1 luciferase reporter, luminescence. activation, % at 20 µM. hit rate 63% among 1,000;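 active = reporter signal at least 30% of the positive control's activation in two or more of four replicate wells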
A number is an active result; 0 = inactive; - = no result shown.

SMILES	TLR4-MyD88 BLA	NOD2 RIPK2 PPI	TLR9-MyD88 block	XBP1 UPR activ	CHOP inhibitor	UPR CHOP act	UPR CHOP confirm	XBP1 UPR conf
Cc1cnc(NC(=O)c2cc(S(=O)(=O)N(C)C)ccc2N2CCCC2)s1	-	0	-	98	-	96	105	87
Cn1c(=O)n(C)c2cc(NC(=O)c3ccccc3[N+](=O)[O-])c(Br)cc21	0	0	0	0	0	0	-	-
C/C(=N\Nc1nc(C)cc(=O)[nH]1)C1CC1	0	0	0	0	0	0	-	-
CCOc1ccc(CCN2C(=S)N([C@@H](CC(C)C)CN3CCC[C@@H]3CN3C(=S)NC[C@@H]3Cc3ccccc3)C[C@@H]2Cc2ccc(O)cc2)cc1	-	0	-	-	-	-	-	-
O=C(Nc1ccc2c(c1)OCO2)Nc1ccc2c(c1)OCO2	0	0	0	0	0	0	-	-
CS(=O)(=O)Oc1ccc2c(c1)O/C(=C\C=C\c1ccccc1)C2=O	-	0	0	47	0	154	34	0
O=[N+]([O-])c1ccc(Cl)c(-c2ccc(/C=N/c3c(-c4ccco4)nc4ccccn34)o2)c1	0	0	0	90	0	74	0	95
COC(=O)c1c(NC(=O)CC2Nc3ccccc3NC2=O)sc(C)c1C (centres undefined)	0	0	0	47	0	160	40	31
CCc1noc(C)c1C(=O)Nc1cc(S(=O)(=O)N2CCOCC2)ccc1N1CCN(CC)CC1	-	0	0	0	-	0	-	-
Cc1ccc2c(c1)C(c1ccc([N+](=O)[O-])cc1)=NNC(c1ccc(Br)cc1)=N2	0	0	0	84	94	75	0	74
Brc1ccc(-c2ccc(/C=N/Nc3nncc(-c4ccccc4)n3)o2)cc1	0	0	0	91	0	59	62	128
COc1cccc(C2CC(=O)Nc3cc4c(cc32)CCC4)c1 (centres undefined)	0	0	0	0	0	0	-	-
[N-]=[N+]=NC[C@H](Cc1ccccc1)N1CCN(Cc2ccccc2)CCC1=O	-	0	0	0	-	0	-	-
Cn1cnc([N+](=O)[O-])c1Oc1cccc2ccccc12	0	0	0	0	0	0	-	-
Cc1cccnc1Nc1nc(-c2ccc(O)c(O)c2)cs1	0	0	0	30	0	155	114	43
OC(COC(c1ccccc1)c1ccccc1)CN1CCN(c2ccccn2)CC1 (centres undefined)	0	0	0	0	0	0	-	-
O=C(N/N=C/c1cccc([N+](=O)[O-])c1)c1cc2c(ccc3ccccc32)o1	0	0	0	40	0	104	77	0
CC(=O)Nc1cc2nn(-c3ccccc3)nc2cc1C	-	0	0	0	-	0	-	-
CCCC(=O)Nc1c(C(=O)OCC)[nH]c2ccccc12	0	0	0	0	0	0	-	-
COc1ccc(-c2noc(CNS(=O)(=O)c3ccc(NC(C)=O)cc3)n2)cc1	-	0	0	0	-	0	-	-
COc1cccc(-c2oc3c(c2C#CC2(N)CCCCC2)C(O)CCC3)c1 (centres undefined)	-	0	-	-	-	-	-	-
O=C(NN1C(=O)/C(=C/c2ccc(O)c(O)c2)SC1=S)c1ccccc1	-	0	0	59	-	43	0	57
CN(c1ccc(O)cc1)c1nc(-c2cccs2)cs1	0	0	0	0	0	48	0	-
CC(=O)CSc1nc2ccc(Nc3nc(N4CCOCC4)nc(N4CCOCC4)n3)cc2s1	0	0	0	0	0	0	-	-
COc1cccc(CN2CCC(N(CCc3ccccc3)Cc3ccccc3)CC2)c1OC	0	0	0	0	0	0	-	-
SMILES	TLR4-MyD88 BLA	NOD2 RIPK2 PPI	TLR9-MyD88 block	XBP1 UPR activ	CHOP inhibitor	UPR CHOP act	UPR CHOP confirm	XBP1 UPR conf
O=C(CSc1nnc(CNc2ccc(F)cc2)o1)OC1CCCCC1	0	0	0	0	0	0	-	-
Cc1ccc(F)cc1N=Cc1c(O)c2ccccc2oc1=O	-	0	0	76	-	148	131	141
CCC(Sc1nc2cc(OC)c(OC)cc2c(=O)n1Cc1ccco1)C(=O)NCCOC (centres undefined)	0	0	0	0	0	0	-	-
CC(C)COc1ccc(CNC(=S)N/N=C/c2ccc([N+](=O)[O-])cc2)cc1	0	0	0	0	0	0	-	-
COc1ccc(N2CCN(C(CNC(=O)OCc3ccccc3)c3ccco3)CC2)cc1 (centres undefined)	0	0	0	0	0	0	-	-
COc1ccc(N=c2oc3c(OC)cccc3cc2C(=O)NCc2ccco2)c(OC)c1	0	0	0	74	89	172	101	0
COC(=O)C[C@H]1CC[C@H](NC(=O)Nc2ccccc2OC)[C@@H](CO)O1	-	0	-	-	-	-	-	-
COc1ccc(-c2csc3nc(-c4ccc(C)cc4)oc(=O)c23)cc1OC	0	0	0	59	0	57	0	42
C/C=C1\COC(C(=O)NCc2ccccc2)(C(F)(F)F)C=C1C=C(C)C (centres undefined)	-	0	0	0	-	0	-	-
CCc1ccc(-n2c(SCC(=O)c3ccc4c(c3)NC(=O)CO4)nc3ccccc3c2=O)cc1	0	0	0	61	0	62	115	118
CN(/N=C\c1ccc(O)c(O)c1)c1nc(-c2ccccc2)cc(-c2ccccc2)n1	0	0	0	66	103	112	93	98
O=c1c2c3c(sc2ncn1/N=C/c1ccc([N+](=O)[O-])o1)CCCC3	0	0	0	0	0	213	195	-
O=C1C(=Cc2cn(-c3ccccc3)nc2-c2ccc(OCc3ccc(Cl)cc3)cc2)SC(=S)N1CCS(=O)(=O)O	-	0	-	-	-	-	-	-
N#C/C(=C\c1c[nH]c2ccccc12)C(=O)c1ccc(O)c(O)c1	-	-	-	-	0	-	-	-
COc1cc(SC#N)ccc1N=Cc1c(C)[nH]n(-c2ccc(Cl)cc2)c1=O	0	0	0	101	104	86	89	134
c1ccc(N=Nc2ccc3cccccc2-3)cc1	-	0	0	83	-	67	0	60
CCOC(=O)c1cnc(Nc2nc3ccccc3o2)nc1CSC(=S)N(CC)CC	0	0	0	33	0	127	122	0
O=C(NN=Cc1ccc(O)c(O)c1)c1ccccc1	-	0	-	-	-	-	-	-

Screening results from PubChem.
